Results from ChEMBL document CHEMBL3244012, “Guanylhydrazones with potential antileukemic activity. 2. Synthesis and structure-activity relationships of analogues of 4,4'-diacetyl-N,N'-diphenylurea bis(guanylhydrazone)” (J Med Chem, 1978).
Values belong to the molecule of their own block, whether it stands above or below them.

Columns and labels:
[1] = target: T1, DNA polymerase alpha catalytic subunit (Mus musculus) (UniProt P33609); test: Inhibition of DNA polymerase alpha isolated from mouse L1210 cells assessed as reduction in DNA synthesis by cell-free system based assay
T1 sequence (whole entry): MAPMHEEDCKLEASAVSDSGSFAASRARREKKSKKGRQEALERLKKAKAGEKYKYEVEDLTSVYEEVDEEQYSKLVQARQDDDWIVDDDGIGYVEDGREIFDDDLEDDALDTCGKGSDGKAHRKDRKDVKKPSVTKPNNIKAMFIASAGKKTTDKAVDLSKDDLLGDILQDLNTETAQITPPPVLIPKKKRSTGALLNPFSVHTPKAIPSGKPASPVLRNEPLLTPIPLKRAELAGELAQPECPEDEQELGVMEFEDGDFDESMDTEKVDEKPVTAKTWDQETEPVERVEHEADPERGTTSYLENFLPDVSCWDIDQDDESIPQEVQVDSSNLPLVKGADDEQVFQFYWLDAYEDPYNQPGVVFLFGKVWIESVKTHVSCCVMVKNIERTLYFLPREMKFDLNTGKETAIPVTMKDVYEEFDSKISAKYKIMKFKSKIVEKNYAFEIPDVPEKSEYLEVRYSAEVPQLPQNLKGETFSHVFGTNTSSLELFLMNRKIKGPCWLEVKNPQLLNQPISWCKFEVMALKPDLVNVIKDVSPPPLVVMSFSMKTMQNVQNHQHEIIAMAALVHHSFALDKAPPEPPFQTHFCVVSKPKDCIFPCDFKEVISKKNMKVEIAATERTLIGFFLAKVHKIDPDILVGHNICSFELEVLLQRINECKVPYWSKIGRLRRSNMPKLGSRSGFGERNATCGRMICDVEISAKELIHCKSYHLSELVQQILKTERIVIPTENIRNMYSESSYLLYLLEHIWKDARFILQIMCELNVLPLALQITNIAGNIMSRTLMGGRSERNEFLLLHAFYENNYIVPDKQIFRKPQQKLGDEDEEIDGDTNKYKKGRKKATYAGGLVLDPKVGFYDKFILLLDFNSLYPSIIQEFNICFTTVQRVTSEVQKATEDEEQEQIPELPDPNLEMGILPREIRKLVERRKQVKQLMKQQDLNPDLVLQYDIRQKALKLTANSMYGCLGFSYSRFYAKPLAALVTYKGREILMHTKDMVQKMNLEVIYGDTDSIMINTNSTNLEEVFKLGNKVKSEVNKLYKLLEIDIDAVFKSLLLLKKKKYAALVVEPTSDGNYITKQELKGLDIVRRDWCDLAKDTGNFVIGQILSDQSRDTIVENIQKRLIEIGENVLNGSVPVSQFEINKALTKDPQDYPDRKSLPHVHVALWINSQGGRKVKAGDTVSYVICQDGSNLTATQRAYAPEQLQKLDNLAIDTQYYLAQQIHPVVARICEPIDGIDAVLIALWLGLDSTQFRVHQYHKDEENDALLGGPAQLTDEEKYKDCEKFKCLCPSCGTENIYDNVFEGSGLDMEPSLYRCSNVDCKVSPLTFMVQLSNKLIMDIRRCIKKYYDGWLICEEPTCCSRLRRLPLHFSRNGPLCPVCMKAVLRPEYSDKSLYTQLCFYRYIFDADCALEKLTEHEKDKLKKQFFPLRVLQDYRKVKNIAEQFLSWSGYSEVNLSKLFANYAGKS
In short: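 DNA polymerase α taken as a crude extract of mouse L1210 leukemia cells, assayed in a Bollum-type cell-free DNA synthesis system. Compounds added at different concentrations to the assay mixture before enzyme; initial reaction velocity measured.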

TA3 = test: Cytotoxicity against mouse TA3 cells assessed as growth inhibition after 3 days; assay type: functional; conditions: TA3, 72 h, read-out: ID50 (the source's name)
In short: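 Mouse mammary adenocarcinoma TA-3 cells grown in stationary tubes in RPMI 1640 with 10% horse serum; 50 000 cells inoculated with compound in medium, incubated upright 3 days. Growth read by protein assay; control growth six- to tenfold. Five tubes per concentration; inhibitory compounds retested at least twice. ID50 = 50% inhibitory concentration, between-test variation within ±10%.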

L1210 = test: Antitumor activity against mouse L1210 cells allografted in DBA/2J mouse assessed as survival at 30 mg/kg, ip dosed once daily on days 1 to 3 (reference value: 8.2 +/- 1.1 days); assay type: functional; conditions: route intraperitoneal
[2] = Solubility in aqueous solvents; assay type: physicochemical; conditions: buffer

SMILES: C/C(=N\NC(=N)N)c1ccc(N(C)C(=O)N(C)c2ccc(/C(C)=N/NC(=N)N)cc2)cc1
- inhibitory concentration [1]: 310 µM
- IC50 (TA3): 100 µM
- Survival (L1210): 1.7 days

SMILES: C/C(=N\NC(=N)N)c1ccc(NC(=O)Nc2ccc(/C(C)=N/NC(=N)N)cn2)nc1
- inhibitory concentration [1]: 160 µM
- IC50 (TA3): 7 µM
- Survival (L1210): 11 days

- solubility [2]: Insoluble
SMILES: C/C(=N/NC(N)=S)c1ccc(NC(=O)Nc2ccc(/C(C)=N/NC(N)=S)cc2)cc1

SMILES: Br.Br.C/C(=N/NC(=N)N)c1ccc(NC(=O)NCc2ccc(/C(C)=N/NC(=N)N)cc2)cc1
- inhibitory concentration [1]: 110 µM
- IC50 (TA3): 20 µM
- Survival (L1210): 23 days

SMILES: Br.Br.C/C(=N/NC(=N)N)c1ccc(CNC(=O)N(Cc2ccc(/C(C)=N/NC(=N)N)cc2)N=O)cc1
- inhibitory concentration [1]: 230 µM
- IC50 (TA3): > 100 µM
- Survival (L1210): 10.5 days

- solubility [2]: Insoluble
SMILES: C/C(=N\O)c1ccc(NC(=O)Nc2ccc(/C(C)=N/O)cc2)cc1

SMILES: C/C(=N\NC(=N)N)c1ccc(NC(=O)Oc2ccc(/C(C)=N/NC(=N)N)cc2)cc1
- inhibitory concentration [1]: 170 µM
- IC50 (TA3): 180 µM

SMILES: Br.Br.C/C(=N\NC(=N)N)c1ccc(NC(=O)N(C)c2ccc(/C(C)=N/NC(=N)N)cc2)cc1
- inhibitory concentration [1]: 80 µM
- IC50 (TA3): 180 µM
- Survival (L1210): 14.3 days

- inhibitory concentration [1]: 60 µM
SMILES: C/C(=N\NC(=N)N)c1ccc(NC(=O)Nc2ccc(/C(C)=N/NC(=N)N)cc2)cc1
- IC50 (TA3): 6 µM

SMILES: C/C(=N/NC(=N)N[N+](=O)[O-])c1ccc(NC(=O)Nc2ccc(/C(C)=N\NC(=N)N[N+](=O)[O-])cc2)cc1
- solubility [2]: Insoluble

SMILES: C/C(=N\NC(=N)N)c1ccc(NC(=O)Nc2ccc(/C(C)=N/NC(=N)N)cn2)cc1
- IC50 (TA3): 7 µM
- Survival (L1210): 11.3 days

SMILES: Br.Br.C/C(=N\NC(=N)N)c1ccc(CNC(=O)NCc2ccc(/C(C)=N/NC(=N)N)cc2)cc1
- IC50 (TA3): 90 µM
- Survival (L1210): 10.7 days
